KCNQ1 act = potentiators or activators of human KCNQ1 potassium channel; CHO-K1 KCNQ1, thallium flux FluxOR fluorescence; stronger effect = higher value; 310,000 tested, 0.35% active; B-score at 10 µM;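 active means fluorescence ratio B-score, a plate-corrected score, at least three library SD, with initial intensity B-score within 5 SD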
Target sequence (P51787 whole entry, looked up): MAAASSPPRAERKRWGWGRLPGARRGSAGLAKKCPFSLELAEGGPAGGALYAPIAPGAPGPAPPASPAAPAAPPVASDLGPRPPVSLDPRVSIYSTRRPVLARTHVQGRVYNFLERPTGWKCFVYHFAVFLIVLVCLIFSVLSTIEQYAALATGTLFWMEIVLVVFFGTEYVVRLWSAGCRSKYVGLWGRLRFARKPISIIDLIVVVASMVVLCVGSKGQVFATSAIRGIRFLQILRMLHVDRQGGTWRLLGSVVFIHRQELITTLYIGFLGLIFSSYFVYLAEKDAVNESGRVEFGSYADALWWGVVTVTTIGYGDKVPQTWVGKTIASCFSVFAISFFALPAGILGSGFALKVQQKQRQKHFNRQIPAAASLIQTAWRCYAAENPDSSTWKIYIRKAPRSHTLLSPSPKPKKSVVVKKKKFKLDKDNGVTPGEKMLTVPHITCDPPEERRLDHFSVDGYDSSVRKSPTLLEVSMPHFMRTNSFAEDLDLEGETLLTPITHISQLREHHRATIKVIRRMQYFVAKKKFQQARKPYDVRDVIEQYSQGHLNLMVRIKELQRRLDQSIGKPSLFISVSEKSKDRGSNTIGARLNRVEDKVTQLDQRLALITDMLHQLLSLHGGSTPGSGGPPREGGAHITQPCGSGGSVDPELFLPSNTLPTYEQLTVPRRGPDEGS
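assay system = KCNQ1-transfected CHO-K1 cells | medium = assay buffer with matched DMSO | probe or stimulus = depolarizing K+/Tl+ stimulus, K2SO4 and Tl2SO4 each 12.5 mM in 5x stock | dosing = single dose | incubation = dye 90 min, compound 20 min, room temperature | detection = kinetic FluxOR fluorescence, 10 s baseline plus 110 s post-stimulus | evaluation = ratio B score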
KCNK3 inh = human KCNK3 channel inhibition, primary screen | O14649 | CHO-KCNK3 thallium flux, FluxOR fluorescence; stronger effect = lower value | B-score at 10 µM | 340,000 tested, 0.84% active | AID 602410;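 active means B-score under library mean minus 4 SD, starting fluorescence ratio at most library mean plus 5 SD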;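 further: more negative B-score means stronger inhibition of thallium flux through KCNK3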
KCNK9 inh = inhibitors of human KCNK9 two-pore domain potassium channel; AID 488922; Q9NPC2; B-score at 10 µM; HEK293 KCNK9, FluxOR thallium flux fluorescence; stronger effect = lower value; 310,000 tested, 1.2% active;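 active means ratio B-score over 3 SD below the library mean, with starting fluorescence within 5 SD of its mean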;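 further: negative B-score means less thallium flux so channel inhibition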
Kir21 inh = Kir2.1 (mouse) channel inhibition; HEK293-Kir2.1, FluxOR thallium flux fluorescence; stronger effect = lower value; B-score at 10 µM; 310,000 tested, 0.85% active; AID 1672;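 active means fluorescence ratio B-score at or below minus 3 SD of library scores, with starting-brightness B-score within 2 SD, cut at about -4.2 in these data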;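 further: channel flux triggered by added potassium and thallium sulfate stimulus; B-score of peak minus minimum fluorescence over baseline after thallium stimulus; more negative B-score means stronger Kir2.1 block with less thallium influx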
hERG protect = shields human hERG channel from block by proarrhythmic agents; Q12809; CHO-hERG, FluxOR thallium flux, dofetilide IC70 present; activation (rescue from dofetilide block), less the hit threshold, % at 10 µM; 310,000 tested, 0.51% active; AID 1511;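 active means activation above the mean of controls blocked by dofetilide plus 5 SD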;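 further: thallium influx through hERG after potassium depolarization seen as dye fluorescence rise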
KCNQ1 block = human KCNQ1 channel inhibition; CHO-K1 KCNQ1, FluxOR thallium flux fluorescence; stronger effect = higher value; B-score at 10 µM; 310,000 tested, 1.3% active; AID 2642;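 active means compounds whose thallium flux B-score, printed positive for inhibition, exceeds three library SD while starting fluorescence stays within three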;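 further: channel opened by potassium depolarization with thallium stimulus after 20 min compound exposure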
Numbers without * were called inactive; i = inactive; x = not tested or not shown. Hits are enriched below; roughly 3.7% of the tested compounds scored in any of these assays.

SMILES	KCNQ1 act	KCNK3 inh	KCNK9 inh	Kir21 inh	hERG protect	KCNQ1 block
COc1ccc(-c2cc(C(=O)N(C)Cc3cccc(OC)c3OC)c3ccccc3n2)cc1OC	i	i	i	1.6	-12	i
COc1ccc(C(CC(=O)O)c2ccc3c(c2)OCO3)cc1 (configuration not stated)	i	i	i	-0.42	-3	i
Cc1ccc(CNS(=O)(=O)c2ccc3c(c2)NC(=O)C(C)S3)cc1 (configuration not stated)	i	i	i	-1.3	-5	i
Cc1cc(=O)oc2cc(OC(C)C)ccc12	i	i	i	2.9	-13	i
CCOC(=O)Cn1c(=NC(=O)c2ccc([N+](=O)[O-])s2)sc2ccccc21	i	i	i	0.72	-11	i
Cc1cccc(C)c1OCc1cc(C(=O)N2CCCCCCC2)no1	i	i	i	-0.34	-10	i
O=C(N/N=C/c1c(O)n(-c2ccc(Cl)cn2)c(=O)c2ccccc12)c1ccncc1	i	i	-6.9*	-4.4	-28	11*
C=CCn1c(SCc2ccc(C#N)cc2)nnc1-c1cccc(Cl)c1	i	i	i	-11*	-16	i
COc1ccc(NC(=O)c2ccc3c(SCC(=O)O)c4c(nc3c2)CCCC4)cc1Cl	i	x	i	-1.2	7.8*	i
CCOC(=O)C1CCN(Cc2cccc(OCc3ccccc3)c2)CC1	i	i	i	-7.9*	-4	i
CCCCn1c(-c2ccccc2C)nc2cc3[nH]c(=O)c(C(C)C)nc3cc21	i	i	-8.1*	-0.94	-18	i
O=C(CCC1CCCCC1)NCCN1C2=NC[C@@H](Cc3ccccc3)N2C[C@H]1Cc1ccc(O)cc1	i	i	i	-4.5*	-14	i
CC1CCCC(C)N1C(=O)c1ccc(S(=O)(=O)NCc2ccco2)cc1 (configuration not stated)	i	i	i	-0.01	-4	i
CC(C)(C)N1CC(OC(N)=O)C1	i	i	i	-0.02	-5	i
Cc1ccc(NC(=S)N2CCCN(Cc3ccc(F)cc3)C2)c(C)c1	i	i	i	-3.4	-4	i
CC(NC(=S)NC(=O)c1cccs1)c1ccccc1 (configuration not stated)	x	i	x	x	x	x
COc1cc(C(=O)N/N=C/c2ccc(OC(=O)c3ccccc3Cl)c(OC)c2)ccc1O	i	i	i	0.1	-18	6*
C=C(C)Cn1c(C)cc(C)c(S(=O)(=O)c2ccc(C)cc2)c1=O	i	i	-7.2*	-2.8	-6	i
COC(=O)C1=C(C)N=c2s/c(=C/c3ccoc3)c(=O)n2C1c1ccccc1 (configuration not stated)	i	i	i	-1.2	-18	9*
O=C(NNS(=O)(=O)c1ccc(F)cc1)c1cc2ccccc2cc1O	i	i	i	-0.11	-11	i
O=C(COC(=O)C1CC(=O)N(Cc2ccco2)C1)c1ccc(OC(=O)c2ccccc2)cc1 (configuration not stated)	i	i	i	-6.2*	-5	i
N#Cc1ccc(CSc2nnc(Cc3cccs3)n2Cc2ccco2)cc1	i	i	i	-6.1*	-3	i
CCOC(=O)CN1C(=O)N[C@@H](c2ccccc2)C(C(=O)OC)=C1C	x	i	x	x	x	x
Cc1nc(SCC(=O)N2CCOCC2)c2c(C)c(C)sc2n1	i	i	i	1	-4	i
Cc1ccc(-n2cc(CNCCCn3ccnc3C)c(-c3ccc(F)cc3)n2)cc1	i	i	i	-7.9*	-15	i
SMILES	KCNQ1 act	KCNK3 inh	KCNK9 inh	Kir21 inh	hERG protect	KCNQ1 block
CCN1C(=O)c2cccc3c(Cl)ccc(c23)C1=O	i	i	i	0.14	-5	i
Cc1ccc(Cn2c(=N)n(CC(O)c3ccco3)c3ccccc32)cc1 (configuration not stated)	i	i	i	-5*	-7	i
COc1cc(OC)c(C(=O)OCC(=O)N2CCN(S(=O)(=O)c3ccc(C)cc3C)CC2)cc1OC	x	i	x	x	x	x
O=C(Cn1ccc2cc(S(=O)(=O)N3CCCC3)ccc21)NCCc1ccccc1	i	i	i	-1.4	-10	i
Cc1ccc(C(C)C)c(OCc2n[nH]c(=S)o2)c1	8*	i	i	0.24	-2	i
S=C(NCCC(c1ccccc1)c1ccccc1)Nc1ccc(Cl)cc1	i	i	i	1.8	-6	9*
Cc1ccc(C(=O)/C=C/c2cc(C#N)n(C)c2C)cc1	i	i	i	0.33	-13	i
CC(C)Sc1nc(C(F)(F)F)cc(=O)n1-c1ccccc1	i	i	i	-4.4*	-14	i
C=CCSc1nc(Oc2ccccc2)c2sccc2n1	i	i	i	1.9	-6	6*
CCc1ccc(-c2nc(SCC(=O)NC3CC3)n[nH]2)cc1	i	i	i	2.5	-6	i
CN(C(=O)c1ccccc1F)C(c1ccccc1)c1ccccc1	i	i	i	-7.2*	-18	i
CSc1nc(Nc2ccc(Cl)cc2)c(C#N)c(=O)[nH]1	i	i	i	1.1	-2	i
CN=C(Nc1cc(Cl)ccc1Cl)SC1CC(=O)N(c2ccc(C(=O)OC)cc2)C1=O (configuration not stated)	i	i	-8*	-1.2	-12	i
CCN1CCN(c2nnc(-c3ccccc3)c3ccccc23)CC1	i	i	i	0.14	-3	i
CCCCCCc1cc2cc(C(=O)Nc3ccc(OC)cc3)c(=O)oc2cc1O	i	i	i	0.06	0	i
CCCn1c(SCC(=O)N2CC(=O)Nc3ccccc32)nc2ccccc21	i	i	i	-6.9*	-10	i
COC(=O)c1cn(C(=O)c2cccc(C)c2)c2ccccc12	i	i	i	1.3	-12	i
CCN(CC(=O)Nc1ccc(NC(C)=O)cc1)C(=O)c1cccc(N2C(=O)c3ccccc3C2=O)c1	x	i	x	x	x	x
COc1ccc(C2C=C(C34CC5CC(CC(C5)C3)C4)NC(=S)N2)cc1 (configuration not stated)	i	i	i	0.23	-10	i
CCOc1ccc(NC(=O)c2ccc(N)cc2)cc1	11*	i	i	0.88	-1	i
Clc1cccc(Cl)c1CSc1cc2c(nn1)-c1ccccc1CC2	i	i	i	0.43	-21	i
CC(C)(C)OC(=O)CC1(C#N)c2ccccc2C(Br)=CN1C(=O)c1ccccc1 (configuration not stated)	i	i	-7.4*	-0.03	-9	i
COc1ccccc1CN1CC(C(=O)NCCn2ccc(C)n2)CCC1=O (configuration not stated)	i	i	i	2	-6	i
O=C1c2ccccc2C2(c3cc(C(F)(F)F)cc(C(F)(F)F)c3)NCCN12 (configuration not stated)	14*	i	i	0.05	-8	i
